Measured values reported in ChEMBL document CHEMBL2057168, “(1aR,5aR)1a,3,5,5a-Tetrahydro-1H-2,3-diaza-cyclopropa[a]pentalene-4-carboxylic acid (MK-1903): a potent GPR109a agonist that lowers free fatty acids in humans” (J Med Chem, 2012).
The source made the active and inactive calls. The calls are words filed in the database; no cut-off is given here.

How the values were obtained:
[1] = molecular target: Hydroxycarboxylic acid receptor 3 (Homo sapiens) (UniProt P49019); assay: Agonist activity at human GPR109b assessed as decrease in forskolin-stimulated cAMP production by HTRF assay; type: functional
Rattus norvegicus [2] = assay: Antidyslipedic activity in fasted Sprague-Dawley rat assessed as decrease in free fatty acid level at 0.001 mg/kg, po by NEFA C-free fatty acid assay; type: functional, organism-based; parameters: dose 0.001 mg/kg
In short: (§1)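 Male Sprague-Dawley rats fasted, compound by oral gavage, serial plasma sampling after dosing for free fatty acids over a time course; vehicle-dosed control group.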

[3] = Oral bioavailability in mouse; type: ADME, organism-based; details: in vivo
[4] = Volume of distribution in dog; type: ADME, organism-based, Canis lupus familiaris; details: in vivo
[5] = Terminal half life in mouse; type: ADME, organism-based; details: in vivo, read-out: beta t1/2 (converted)
Canis familiaris [6] = assay: Dose normalized AUC in po dosed dog; type: ADME, organism-based, Canis lupus familiaris; details: in vivo
[7] = Blood clearance in mouse; type: ADME, organism-based; details: whole blood
In short: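 Pharmacokinetics across species; for mice, clearance determined in blood rather than plasma following dosing.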

Rattus norvegicus [8] = assay: Antidyslipedic activity in fasted Sprague-Dawley rat assessed as decrease in free fatty acid level at 0.1 to 30 mg/kg, po by NEFA C-free fatty acid assay; type: functional; parameters: scale not given: the % may be the effect or the level left; details: dose mg/kg 0.1-30; in short: as §1
Rattus norvegicus [9] = assay: Dose normalized Cmax in Sprague-Dawley rat at 10 mg/kg, po; type: ADME, organism-based; parameters: dose 10 mg/kg, route oral; details: in vivo
In short: (§2)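 Male Sprague-Dawley rats were dosed at 10 mg/kg po or 2 mg/kg iv in 80% PEG400/20% phosphate-buffered saline, fasted overnight before the oral dose. Jugular blood was sampled serially from 0.25 to 21 h over 24 h, and heparinized plasma was prepared. Drug was assayed by HPLC/MS/MS (quantitation range 1–2000 ng/mL).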

Canis familiaris [10] = assay: Dose normalized Cmax in po dosed dog; type: ADME, organism-based, Canis lupus familiaris; details: in vivo
[11] = Terminal half life in Sprague-Dawley rat at 2 mg/kg, iv; type: ADME, organism-based; parameters: dose 2 mg/kg, route intravenous; details: in vivo, read-out: beta t1/2 (converted); in short: as §2
Mus musculus [12] = assay: Toxicity in C57/Bl6 mouse assessed as increase in cutaneous blood flow in ear at 100 mg/kg, ip after 5 mins relative to vehicle treated control by laser doppler flowmetry; type: organism-based; parameters: dose 100 mg/kg, route intraperitoneal; details: in vivo
In short: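 Male C57/Bl6 mice (8–10 weeks, ~25 g) anesthetized with Nembutal ip (80 mg/10 mL/kg). Ear perfusion recorded by laser Doppler imaging: 3 min baseline, then vehicle (PBS, 40% HPBCD or 0.5% methylcellulose) or compound given ip at 5 mL/kg through a preinserted syringe, with readings for ~15 min. Expressed as % change of perfusion over baseline.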

[13] = Volume of distribution in Sprague-Dawley rat at 2 mg/kg, iv; type: ADME, organism-based; parameters: dose 2 mg/kg, route intravenous; details: in vivo
In short: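 Male Sprague–Dawley rats dosed iv at 2 mg/kg in 80% PEG400/20% phosphate buffered saline. Jugular vein blood was serially sampled over 24 h, and plasma was prepared from sodium heparin blood. Plasma was analysed by HPLC/MS/MS (LLOQ 1 ng/mL, ULOQ 2000 ng/mL).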

[14] = Plasma clearance in dog; type: ADME, organism-based, Canis lupus familiaris
Rattus norvegicus [15] = assay: Antidyslipedic activity in fasted Sprague-Dawley rat assessed as decrease in free fatty acid level at 0.01 to 100 mg/kg, po by NEFA C-free fatty acid assay; type: functional; parameters: scale not given: the % may be the effect or the level left; details: dose mg/kg 0.01-100; in short: as §1
Rattus norvegicus [16] = assay: Dose normalized AUC in Sprague-Dawley rat at 10 mg/kg, po; type: ADME, organism-based; parameters: dose 10 mg/kg, route oral; details: in vivo; in short: as §2
[17] = Volume of distribution in mouse; type: ADME, organism-based; details: in vivo
Cytochrome P450 3A4 = Cytochrome P450 3A4 (Homo sapiens, UniProt P08684); assay: Activity at CYP3A4; type: ADME
[18] = Oral bioavailability in dog; type: ADME, organism-based, Canis lupus familiaris; details: in vivo
Cytochrome P450 2C9 = Cytochrome P450 2C9 (Homo sapiens, UniProt P11712); assay: Activity at CYP2C9; type: ADME
[19] = Oral bioavailability in Sprague-Dawley rat at 10 mg/kg; type: ADME, organism-based; details: in vivo; in short: as §2
[20] = Terminal half life in dog; type: ADME, organism-based, Canis lupus familiaris; details: in vivo, read-out: beta t1/2 (converted)
[21] = Plasma clearance in Sprague-Dawley rat at 2 mg/kg, iv; type: ADME, organism-based; parameters: dose 2 mg/kg, route intravenous; in short: as §2
Mus musculus [22] = assay: Dose normalized AUC in po dosed mouse; type: ADME, organism-based; details: in vivo
Cytochrome P450 2D6 = Cytochrome P450 2D6 (Homo sapiens, UniProt P10635); assay: Activity at CYP2D6; type: ADME
Cytochrome P450 2C8 = molecular target: T1, Cytochrome P450 2C8 (Homo sapiens, UniProt P10632); assay: Activity at CYP2C8; type: ADME
T1 sequence (P10632 whole entry): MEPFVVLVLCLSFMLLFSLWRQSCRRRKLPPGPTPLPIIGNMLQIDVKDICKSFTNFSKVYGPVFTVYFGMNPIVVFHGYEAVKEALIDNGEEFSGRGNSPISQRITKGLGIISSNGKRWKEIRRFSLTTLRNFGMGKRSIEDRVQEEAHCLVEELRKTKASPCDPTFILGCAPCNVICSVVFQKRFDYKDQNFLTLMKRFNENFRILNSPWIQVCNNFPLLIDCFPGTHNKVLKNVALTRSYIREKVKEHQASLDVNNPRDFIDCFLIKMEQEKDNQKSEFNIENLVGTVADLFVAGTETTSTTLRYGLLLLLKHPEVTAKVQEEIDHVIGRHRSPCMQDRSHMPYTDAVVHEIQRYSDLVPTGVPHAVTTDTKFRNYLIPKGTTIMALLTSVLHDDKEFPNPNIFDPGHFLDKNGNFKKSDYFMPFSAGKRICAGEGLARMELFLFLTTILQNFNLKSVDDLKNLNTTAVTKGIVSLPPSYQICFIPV

Mus musculus [23] = assay: Dose normalized Cmax in po dosed mouse; type: ADME, organism-based; details: in vivo

Chain of Hydroxycarboxylic acid receptor 3 (Homo sapiens) (P49019 whole entry): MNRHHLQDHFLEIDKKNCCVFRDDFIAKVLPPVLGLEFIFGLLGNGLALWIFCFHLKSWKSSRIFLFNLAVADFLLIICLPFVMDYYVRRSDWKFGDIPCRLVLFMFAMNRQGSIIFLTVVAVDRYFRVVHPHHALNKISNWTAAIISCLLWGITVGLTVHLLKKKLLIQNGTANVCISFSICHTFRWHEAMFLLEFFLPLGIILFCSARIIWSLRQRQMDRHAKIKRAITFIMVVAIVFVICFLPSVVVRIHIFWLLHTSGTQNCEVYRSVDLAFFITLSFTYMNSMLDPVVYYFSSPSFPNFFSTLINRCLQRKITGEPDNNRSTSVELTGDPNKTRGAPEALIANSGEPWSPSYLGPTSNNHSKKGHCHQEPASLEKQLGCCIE
Chain of Cytochrome P450 2D6 (P10635 whole entry): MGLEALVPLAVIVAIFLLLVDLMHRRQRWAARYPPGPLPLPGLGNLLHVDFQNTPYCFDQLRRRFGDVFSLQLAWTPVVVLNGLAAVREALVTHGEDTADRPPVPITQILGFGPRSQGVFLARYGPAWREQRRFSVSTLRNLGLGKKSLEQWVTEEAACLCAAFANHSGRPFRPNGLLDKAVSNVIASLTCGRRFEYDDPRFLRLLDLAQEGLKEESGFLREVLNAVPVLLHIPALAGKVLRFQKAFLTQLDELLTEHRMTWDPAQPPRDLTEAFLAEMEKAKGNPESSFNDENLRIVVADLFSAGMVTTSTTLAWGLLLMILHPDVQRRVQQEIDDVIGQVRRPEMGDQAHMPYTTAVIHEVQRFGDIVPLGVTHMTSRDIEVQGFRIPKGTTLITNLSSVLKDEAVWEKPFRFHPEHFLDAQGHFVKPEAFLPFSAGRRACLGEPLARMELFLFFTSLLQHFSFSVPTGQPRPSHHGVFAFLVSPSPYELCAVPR
Chain of Cytochrome P450 3A4 (P08684 whole entry): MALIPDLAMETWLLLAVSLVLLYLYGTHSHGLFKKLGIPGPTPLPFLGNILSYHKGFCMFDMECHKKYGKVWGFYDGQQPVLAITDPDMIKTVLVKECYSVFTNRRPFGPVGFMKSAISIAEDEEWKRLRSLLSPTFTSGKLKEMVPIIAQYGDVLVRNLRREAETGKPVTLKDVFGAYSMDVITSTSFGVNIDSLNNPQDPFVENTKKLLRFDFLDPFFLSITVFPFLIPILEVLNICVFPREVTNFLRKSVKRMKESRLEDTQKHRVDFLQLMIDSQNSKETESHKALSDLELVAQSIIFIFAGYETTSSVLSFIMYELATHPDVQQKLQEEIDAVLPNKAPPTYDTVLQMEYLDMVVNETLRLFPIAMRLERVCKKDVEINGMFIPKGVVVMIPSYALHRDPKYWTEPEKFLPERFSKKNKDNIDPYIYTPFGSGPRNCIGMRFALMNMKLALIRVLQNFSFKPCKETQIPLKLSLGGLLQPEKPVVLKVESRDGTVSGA
Chain of Cytochrome P450 2C9 (P11712 whole entry): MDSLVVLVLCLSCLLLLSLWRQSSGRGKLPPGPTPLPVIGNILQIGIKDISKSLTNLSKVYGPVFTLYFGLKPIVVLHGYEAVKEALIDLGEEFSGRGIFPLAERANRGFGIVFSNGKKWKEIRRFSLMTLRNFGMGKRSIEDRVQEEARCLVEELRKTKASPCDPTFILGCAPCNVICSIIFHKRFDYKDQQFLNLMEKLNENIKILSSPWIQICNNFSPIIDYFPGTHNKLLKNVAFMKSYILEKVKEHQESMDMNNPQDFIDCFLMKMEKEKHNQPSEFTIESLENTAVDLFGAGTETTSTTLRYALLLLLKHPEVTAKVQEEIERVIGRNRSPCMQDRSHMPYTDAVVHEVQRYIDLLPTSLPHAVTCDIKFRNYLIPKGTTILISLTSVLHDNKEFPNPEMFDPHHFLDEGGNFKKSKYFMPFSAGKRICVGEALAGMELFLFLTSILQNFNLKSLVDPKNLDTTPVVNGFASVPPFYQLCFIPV

For `CC[C@H]1[C@@H]2Cc3c(C(=O)O)n[nH]c3[C@H]12` (racemic), the Activity [1] was “inactive”.
For `O=C(O)c1n[nH]c2c1C[C@H]1[C@H](Cc3ccccc3)[C@@H]21` (racemic), the Activity [1] was “inactive”.
For `C[C@H]1[C@@H]2Cc3c(C(=O)O)n[nH]c3[C@H]12`, the Activity [1] was “inactive”.
In the case of `O=C(O)c1n[nH]c2c1C[C@@H]1[C@H]2[C@@H]1C1CC1` (racemic), the Activity [1] is reported as “inactive”.
For `COC[C@H]1[C@@H]2Cc3c(C(=O)O)n[nH]c3[C@H]12` (racemic), the Activity [1] was “inactive”.
With `C=CC[C@H]1[C@@H]2Cc3c(C(=O)O)n[nH]c3[C@H]12` (racemic) the Activity [1] was “inactive”.
In the case of `CCCC[C@H]1[C@@H]2Cc3c(C(=O)O)n[nH]c3[C@H]12` (racemic), the Activity [1] is reported as “inactive”.
For `O=C(O)c1n[nH]c2c1CC1CC21` (racemic), the Activity [1] was “inactive”.
In the case of `C=C[C@@H]1[C@@H]2Cc3c(C(=O)O)n[nH]c3[C@H]12` (racemic), the Activity [1] is reported as “inactive”.
For `C=C[C@H]1[C@@H]2Cc3c(C(=O)O)n[nH]c3[C@H]12` (racemic), the Activity [1] was “inactive”.
In the case of `CC(C)CC[C@H]1[C@@H]2Cc3c(C(=O)O)n[nH]c3[C@H]12` (racemic), the Activity [1] is reported as “inactive”.
For `CSC[C@@H]1[C@@H]2Cc3c(C(=O)O)n[nH]c3[C@H]12` (racemic), the Activity [1] was “inactive”.
In the case of `C[C@H]1[C@@H]2Cc3c(C(=O)O)n[nH]c3[C@H]12` (racemic), the Activity [1] is reported as “inactive”.
With `CC(C)C[C@H]1[C@@H]2Cc3c(C(=O)O)n[nH]c3[C@@H]21` (racemic) the Activity [1] was “inactive”.
In the case of `CCCCC[C@@H]1[C@@H]2Cc3c(C(=O)O)n[nH]c3[C@H]12` (racemic), the Activity [1] is reported as “inactive”.
For `COC[C@@H]1[C@@H]2Cc3c(C(=O)O)n[nH]c3[C@H]12` (racemic), the Activity [1] was “inactive”.
With `CCCCC[C@H]1[C@@H]2Cc3c(C(=O)O)n[nH]c3[C@H]12` (racemic) the Activity [1] was “inactive”.
With `C=CC[C@@H]1[C@@H]2Cc3c(C(=O)O)n[nH]c3[C@H]12` (racemic) the Activity [1] was “inactive”.
In the case of `C[C@@H]1[C@@H]2Cc3c(C(=O)O)n[nH]c3[C@H]12` [listing 1 of 2 here], the Activity [1] is reported as “inactive” and the Activity (Rattus norvegicus [2]) is reported as “inactive”.
With `CC(C)C[C@@H]1[C@@H]2Cc3c(C(=O)O)n[nH]c3[C@H]12` (racemic) the Activity [1] was “inactive”.
With `CCOC[C@@H]1[C@@H]2Cc3c(C(=O)O)n[nH]c3[C@H]12` (racemic) the Activity [1] was “inactive”.
In the case of `CC(C)CC[C@@H]1[C@@H]2Cc3c(C(=O)O)n[nH]c3[C@H]12` (racemic), the Activity [1] is reported as “inactive”.
In the case of `C[C@@H]1[C@H]2Cc3c(C(=O)O)n[nH]c3[C@@H]12`, the Activity [1] is reported as “inactive”.
For `CCOC[C@H]1[C@@H]2Cc3c(C(=O)O)n[nH]c3[C@H]12` (racemic), the Activity [1] was “inactive”.
With `CCC[C@H]1[C@@H]2Cc3c(C(=O)O)n[nH]c3[C@H]12` (racemic) the Activity [1] was “inactive”.
For `C[C@@H]1[C@@H]2Cc3c(C(=O)O)n[nH]c3[C@H]12` [listing 2 of 2 here], the bioavailability [3] was 51%, the Vd [4] was 0.22 L/kg and the half-life [5] was 0.3 h. For the same compound, the AUC/dose (Canis familiaris [6]) was 44.4 µM·kg·h/mg, the clearance [7] was 35 mL/min/kg and the Activity (Rattus norvegicus [8]) was 90%. For the same compound, the Cmax/dose (Rattus norvegicus [9]) was 5 µM·kg/mg, the Cmax/dose (Canis familiaris [10]) was 26 µM·kg/mg and the half-life [11] was 2.4 h. For the same compound, the Activity (Mus musculus [12]) was 30%, the Vd [13] was 0.53 L/kg and the clearance [14] was 2.4 mL/min/kg. The Activity (Rattus norvegicus [15]) was 90%, the AUC/dose (Rattus norvegicus [16]) was 5.1 µM·kg·h/mg and the Vd [17] was 0.61 L/kg. The Activity (Cytochrome P450 3A4) was “Not Active”, the bioavailability [18] was 100% and the Activity (Cytochrome P450 2C9) was “Not Active”. It also gave a bioavailability [19] of 90%, a half-life [20] of 2.1 h and a clearance [21] of 17 mL/min/kg. The AUC/dose (Mus musculus [22]) was 1.4 µM·kg·h/mg, the Activity (Cytochrome P450 2D6) was “Not Active” and the Activity (Cytochrome P450 2C8) was “Not Active”. For the same compound, the Cmax/dose (Mus musculus [23]) was 1.5 µM·kg/mg.
With `O=C(O)c1cccnc1` [NIACIN] the Activity (Mus musculus [12]) was 60% and the Activity [1] was “inactive”.
In the case of `C[C@H]1[C@H]2Cc3c(C(=O)O)n[nH]c3[C@@H]12`, the Activity [1] is reported as “inactive”.
For `O=C(O)c1n[nH]c2c1C[C@H]1[C@@H](CC3CC3)[C@@H]21` (racemic; form 1), the Activity [1] was “inactive”.
With `C1Cc2[nH]nc(-c3nn[nH]n3)c2C1` the Activity [1] was “inactive”.
In the case of `O=C(O)c1n[nH]c2c1C[C@H]1[C@@H](COc3ccccc3)[C@@H]21` (racemic), the Activity [1] is reported as “inactive”.
In the case of `CSC[C@H]1[C@@H]2Cc3c(C(=O)O)n[nH]c3[C@H]12` (racemic), the Activity [1] is reported as “inactive”.
With `O=C(O)c1n[nH]c2c1C[C@H]1[C@@H](CC3CC3)[C@@H]21` (racemic; form 2) the Activity [1] was “inactive”.
With `CCCC[C@@H]1[C@@H]2Cc3c(C(=O)O)n[nH]c3[C@H]12` (racemic) the Activity [1] was “inactive”.
For `O=C(O)c1n[nH]c2c1C[C@H]1[C@H](c3ccccc3)[C@@H]21` (racemic), the Activity [1] was “inactive”.
For `CC(C)[C@@H]1[C@@H]2Cc3c(C(=O)O)n[nH]c3[C@@H]21` (racemic), the Activity [1] was “inactive”.
With `CC[C@@H]1[C@@H]2Cc3c(C(=O)O)n[nH]c3[C@H]12` (racemic; form 2) the Activity [1] was “inactive”.
For `CC1(C)C2Cc3c(C(=O)O)n[nH]c3C21` (racemic), the Activity [1] was “inactive”.
For `CCC[C@@H]1[C@@H]2Cc3c(C(=O)O)n[nH]c3[C@H]12` (racemic), the Activity [1] was “inactive”.
For `C[C@@H]1[C@@H]2Cc3c(C(=O)O)n[nH]c3[C@H]12` (racemic), the Activity [1] was “inactive”.
For `CC[C@@H]1[C@@H]2Cc3c(C(=O)O)n[nH]c3[C@H]12` (racemic; form 1), the Activity [1] was “inactive”.
